How the values were obtained:
[1] = molecular target: T1, Cannabinoid receptor 2 (Homo sapiens, UniProt P34972); assay: Agonist activity at cloned human CB2 receptor in Sf9 cells assessed by [35S]GTPgammaS binding assay relative to delta9-THC; type: functional
[2] = molecular target: Cannabinoid receptor 1 (Homo sapiens, UniProt P21554); assay: Displacement of [3H]CP-55940 from human CB1 receptor
[3] = molecular target: T1, Cannabinoid receptor 2; assay: Displacement of [3H]CP-55940 from human CB2 receptor
[4] = molecular target: T1, Cannabinoid receptor 2; assay: Agonist activity at cloned human CB2 receptor in Sf9 cells assessed as stimulation of [35S]GTPgammaS binding assay; type: functional
How it was run: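 Sf9 membranes carrying cloned human CB2, in 50 mM Hepes, 20 mM NaOH, 100 mM NaCl, 1 mM EDTA, 5 mM MgCl2, 0.1% BSA plus GDP, pH 7.4. 10-point dose–response with [35S]GTPγS (~130,000 dpm/well), 1 h, room temperature. Filtered and washed (Tris/MgCl2/NaCl pH 7.4, 4 °C), then scintillation counted.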

Sequence of Cannabinoid receptor 1 (P21554 whole entry): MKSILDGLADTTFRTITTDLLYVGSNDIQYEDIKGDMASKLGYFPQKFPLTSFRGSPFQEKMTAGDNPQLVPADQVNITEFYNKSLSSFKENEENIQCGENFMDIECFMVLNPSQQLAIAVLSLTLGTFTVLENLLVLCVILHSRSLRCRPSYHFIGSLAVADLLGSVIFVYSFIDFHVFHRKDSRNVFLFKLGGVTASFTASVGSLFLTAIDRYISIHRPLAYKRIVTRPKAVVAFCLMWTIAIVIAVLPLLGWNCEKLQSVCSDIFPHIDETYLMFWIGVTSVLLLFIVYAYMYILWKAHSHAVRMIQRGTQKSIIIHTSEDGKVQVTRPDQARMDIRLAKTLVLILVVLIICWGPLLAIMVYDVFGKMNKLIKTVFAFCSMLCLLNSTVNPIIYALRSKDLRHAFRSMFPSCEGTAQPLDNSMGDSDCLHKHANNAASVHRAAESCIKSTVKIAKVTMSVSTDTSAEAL
T1 sequence (P34972 whole entry): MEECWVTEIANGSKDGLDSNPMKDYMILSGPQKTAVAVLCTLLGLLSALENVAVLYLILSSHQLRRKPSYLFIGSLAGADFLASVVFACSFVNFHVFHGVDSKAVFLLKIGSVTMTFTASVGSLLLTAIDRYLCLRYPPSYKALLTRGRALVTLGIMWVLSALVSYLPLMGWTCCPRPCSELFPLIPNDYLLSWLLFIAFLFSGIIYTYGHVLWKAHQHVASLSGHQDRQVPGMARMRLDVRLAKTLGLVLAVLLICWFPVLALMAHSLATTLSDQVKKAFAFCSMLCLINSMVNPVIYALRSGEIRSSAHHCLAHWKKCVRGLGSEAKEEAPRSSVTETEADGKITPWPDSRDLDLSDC

SMILES	Emax [1] [%]	Ki [2] [nM]	Ki [3] [nM]	EC50 [4] [nM]
Cc1c(C(=O)c2cccc3ccccc23)c2cccc3c2n1[C@H](CN1CCOCC1)CO3	64	–	–	–
CCOc1ccc(Cc2nc3cc(C(=O)N(CC)CC)ccc3n2CC2CCNCC2)cc1	–	> 5000	2920	–
CCN(CC)C(=O)c1ccc2c(c1)nc(Cc1ccc(Oc3ccccc3)cc1)n2CCC(C)C	66	2400	4.9	3.2
CCOc1ccc(Cc2nc3cc(C(=O)N(CC)CC)ccc3n2CC2CCCC2)cc1	79	491	1	0.7
CCOc1ccc(Cc2nc3cc(N(C)C(=O)N(C)C)ccc3n2CC2CC2)cc1	55	> 5000	41	36
CCN(CC)C(=O)c1ccc2c(c1)nc(Cc1ccc(OC(F)(F)F)cc1)n2CCC(C)C	29	> 5000	25	11
CCN(CC)C(=O)c1ccc2c(c1)nc(Cc1ccc(OC(C)C)cc1)n2CCC(C)C	79	4680	4.5	2.4
CCOc1ccc(Cc2nc3cc(C(=O)N4CCCCC4)ccc3n2CC2CC2)cc1	45	> 5000	6.9	3
CCOc1ccc(Cc2nc3cc(N(C)C(=O)CC(C)C)ccc3n2CC2CC2)cc1	54	> 5000	4	2.7
CCOc1ccc(Cc2nc3cc(C(=O)N(CC(F)(F)F)CC(F)(F)F)ccc3n2CC2CC2)cc1	51	4530	–	2
CCCN(C)C(=O)c1ccc2c(c1)nc(Cc1ccc(OCC)cc1)n2CC1CC1	54	> 5000	7.6	3.2
CCOc1ccc(C(O)c2nc3cc(C(=O)N(CC)CC)ccc3n2CCC(C)C)cc1 (configuration not stated)	70	> 5000	57	–
CCN(CC)C(=O)c1ccc2c(c1)nc(Cc1ccc(OCC3CC3)cc1)n2CCC(C)C	75	4190	53	43
CCN(CC)C(=O)c1ccc2c(c1)nc(Cc1ccc(OC3CCCC3)cc1)n2CCC(C)C	83	> 5000	43	18
CCOc1ccc(Cc2nc3cc(C(=O)N(CC)CC)ccc3n2Cc2ccccc2)cc1	88	4770	12	1.1
CCN(CC)C(=O)c1ccc2c(c1)nc(Cc1ccc(OC3CCCCC3)cc1)n2CCC(C)C	–	> 5000	526	–
CCOc1ccc(Cc2nc3cc(N(C)C(=O)NC(C)C)ccc3n2CC2CC2)cc1	51	> 5000	5.7	6.4
CCN(CC)C(=O)c1ccc2c(c1)nc(Cc1ccc(OC)cc1)n2CCC(C)C	43	> 5000	17	7.3
CCCN(CCC)C(=O)c1ccc2c(c1)nc(Cc1ccc(OCC)cc1)n2CC1CC1	67	2610	2.8	2
CCNC(=O)c1ccc2c(c1)nc(Cc1ccc(OCC)cc1)n2CC1CC1	53	> 5000	63	52
CCOc1ccc(Cc2nc3cc(C(=O)N(CC)CC)ccc3n2CC23CC4CC(CC(C4)C2)C3)cc1	81	406	2.8	1.3
CCOc1ccc(Cc2nc3cc(C(=O)N(C)C4CCCCC4)ccc3n2CC2CC2)cc1	60	> 5000	11	4.2
CCOc1ccc(Cc2nc3cc(C(=O)N(CC)CC)ccc3n2CC2CC2)cc1	68	> 5000	4.1	2.1
CCOc1ccc(Cc2nc3cc(C(=O)N(CC)CC)ccc3n2CC2CCOCC2)cc1	89	1210	3.9	1

SMILES	Emax [1] [%]	Ki [2] [nM]	Ki [3] [nM]	EC50 [4] [nM]
CCOc1ccc(Cc2nc3cc(N(C)C(=O)c4cccs4)ccc3n2CC2CC2)cc1	51	2480	5	2.6
CCOc1ccc(Cc2nc3cc(C(=O)N4CCCC4)ccc3n2CC2CC2)cc1	51	> 5000	14	6.2
CCOc1ccc(Cc2nc3cc(C(=O)N(CC)CC)ccc3n2CC2CC2)nc1	63	> 5000	27	22
CCOc1ccc(Cc2nc3cc(NC(C)=O)ccc3n2CC2CC2)cc1	–	> 5000	> 5000	–
CCN(CC)C(=O)c1ccc2c(c1)nc(Cc1ccc(OC3CCC3)cc1)n2CCC(C)C	73	> 5000	44	24
CCOc1ccc(Cc2nc3cc(C(=O)N(CC)CC)ccc3n2Cc2ccco2)cc1	78	> 5000	11	3.3
CCOc1ccc(Cc2nc3cc(NC)ccc3n2CC2CC2)cc1	–	> 5000	4340	–
CCOc1ccc(Cc2nc3cc(C(=O)N(CC)CC)ccc3n2C[C@H]2CCCO2)cc1	62	> 5000	23	8.3
CCOc1ccc(Cc2nc3cc(C(=O)N(CC)CC)ccc3n2Cc2cc[n+]([O-])cc2)cc1	–	> 5000	588	–
CCOc1ccc(Cc2nc3cc(N(C)C(=O)N(CC)CC)ccc3n2CC2CC2)cc1	48	> 5000	5.9	2
CCOc1ccc(C(=O)c2nc3cc(C(=O)N(CC)CC)ccc3n2CCC(C)C)cc1	55	> 5000	35	25
CCN(CC)C(=O)c1ccc2c(c1)nc(Cc1ccc(O)cc1)n2CCC(C)C	–	> 5000	799	–
CCOc1ccc(Cc2nc3cc(C(=O)N(CC)CC)ccc3n2Cc2ccncc2)cc1	78	> 5000	16	5
CCOc1ccc(Cc2nc3cc(N(C)C(C)=O)ccc3n2CC2CC2)cc1	–	> 5000	1350	–
CCOc1ccc(Cc2nc3cc(C(=O)N(CC)CC)ccc3n2CC2CC2)cn1	–	> 5000	–	–
CCOc1ccc(Cc2nc3cc(N(C)C(=O)N4CCCCC4)ccc3n2CC2CC2)cc1	60	3480	4	3.3
CCOc1ccc(Cc2nc3cc(C(=O)N(CC)CC)ccc3n2CC2CCC2)cc1	64	3120	1.6	1.3
CCOc1ccc(Cc2nc3cc(C(=O)N(CC)CC)ccc3n2CCC(C)C)cc1	63	> 5000	–	–
CCOc1ccc(Cc2nc3cc(C(=O)N(CC)CC)ccc3n2CC2CCCCC2)cc1	79	110	3.7	0.52
CCOc1ccc(Cc2nc3cc(C(=O)N(CC)CC)ccc3n2C[C@@H]2CCCO2)cc1	76	> 5000	15	4.8
CCN(CC)C(=O)c1ccc2c(c1)nc(Cc1ccc(OCC(F)(F)F)cc1)n2CCC(C)C	68	> 5000	57	65
CCOc1ccc(Cc2nc3cc(C(N)=O)ccc3n2CC2CC2)cc1	–	> 5000	> 5000	–
CCOc1ccc(Cc2nc3cc(C(=O)N(CC)CC)ccc3n2Cc2ccccn2)cc1	77	> 5000	39	25

Source: ChEMBL document CHEMBL1157439, “Novel benzimidazole derivatives as selective CB2 agonists” (Bioorg Med Chem Lett, 2008)
